One data set deals with HepG2 2.2.15. Kind of data set: Inhibition of Hsc70 mRNA expression in human HepG2(2.2.15) cells at 100 ug/ml after 24 hrs by RT-PCR analysis. Format: functional. As to conditions: HepG2 2.2.15, 24 h. The gist of the method: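 HepG2.2.15 cells seeded at 5 × 10^4 per well in Opti-MEM with 10% FBS, grown for one day, then exposed to compound at 100 μg/mL for 24 h. Total RNA isolated with TRIZOL. Hsc70 mRNA measured by real-time RT-PCR with GAPDH as the reference gene.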

Data set [1] in a line: Cytotoxicity against human HepG2(2.2.15) cells after 9 days. Format: cell-based. The following applies: read-out: TC50. The gist of the method:
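Cytotoxicity in HepG2.2.15 cells cultured for 9 days at 37 °C, seeded at 2 × 10^4 per well. TC50 is the concentration killing 50% of cells relative to untreated controls.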

In data set [2] the test system is Hepatitis B virus. Kind of data set: Antiviral activity against wild type HBV infected in human Huh7.5 cells assessed as reduction of viral replication at 37 ug/ml after 36 hrs. Format: functional. As to conditions: Huh-7, 36 h, read-out: INH. The gist of the method: (§1)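 Huh7.5 cells (DMEM, 10% inactivated FBS, 1% pen-strep) plated at 2 × 10^5 per well, incubated overnight, then transiently transfected for 24 h with pcDNA3.1 carrying the full wild-type or lamivudine-resistant (rtL180M + rtM204V) HBV genome. After a PBS wash, treated in fresh medium for 36 h. Replicative-intermediate HBV DNA measured by real-time PCR. Run twice; mean and SD.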

In data set [3] the test system is Hepatitis B virus. The experiment in a line: Antiviral activity against lamivudine-resistant HBV infected in human Huh7.5 cells assessed as reduction of viral replication at 37 ug/ml after 36 hrs. The format is functional. The following applies: Huh-7, 36 h, read-out: INH. The gist of the method: (§2)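 Huh7.5 cells (2 × 10^5/well) were plated, incubated overnight, then transiently transfected for 24 h with pcDNA3.1 carrying wild-type or lamivudine-resistant HBV (rtL180M + rtM204V). After a PBS wash they got fresh medium with drug (0.16 μg/mL for line 6, 37 μg/mL for line 7) for 36 h. HBV DNA replicative intermediate was measured by real-time PCR; experiment run twice, mean and SD.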

The subject of data set [4] is Mus musculus. The experiment in a line: Acute toxicity in ICR mouse assessed as mortality at up to 750 mg/kg, po after 7 days. Format: organism-based. Set-up: dose 750 mg/kg, route oral. As to conditions: in vivo, 168 h. The gist of the method: (§3)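 Male and female ICR mice (22.0 ± 1.0 g), 10 per group (5 male, 5 female), given a single oral dose of 0 (1% polysorbate-80 in saline), 250, 500 or 750 mg/kg. Survival and body weight were monitored for 7 days. Blood was then drawn for AST, ALT, BUN and CRE as liver and kidney function markers.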

Data set [5] is described as follows: Acute toxicity in po dosed ICR mouse assessed as mortality after 7 days. The format is organism-based. The following applies: in vivo. The gist of the method:
as §3

Data set [6] concerns Mus musculus. The experiment in a line: Acute toxicity in ICR mouse assessed as change in body weight at up to 750 mg/kg, po after 7 days. As to conditions: in vivo, 168 h. Set-up: dose 750 mg/kg, route oral. The format is organism-based. The gist of the method: as §3
The subject of data set [7] is Mus musculus. Kind of data set: Acute toxicity in ICR mouse assessed as liver function at up to 750 mg/kg, po after 7 days. The format is organism-based. Also noted: dose 750 mg/kg, route oral. The following applies: in vivo, 168 h. The gist of the method: as §3
Data set [8] concerns Mus musculus. The experiment in a line: Acute toxicity in ICR mouse assessed as kidney function at up to 750 mg/kg, po after 7 days. Format: organism-based. Also noted: dose 750 mg/kg, route oral. As to conditions: in vivo, 168 h. The gist of the method: as §3
Data set [9] relates to Hepatitis B virus (human). The experiment in a line: Antiviral activity against HBV in human HepG2(2.2.15) cells assessed as reduction of viral DNA level after 9 days by RT-PCR analysis. The following applies: HepG2 2.2.15, 216 h.
Data set [10] concerns Hepatitis B virus. Kind of data set: Antiviral activity against wild type HBV infected in human Huh7.5 cells assessed as reduction of viral replication at 0.16 ug/ml after 36 hrs. The following applies: Huh-7, 36 h. Format: functional. The gist of the method:
as §1

Data set [11] concerns Hepatitis B virus. Kind of data set: Antiviral activity against lamivudine-resistant HBV infected in human Huh7.5 cells assessed as reduction of viral replication at 0.16 ug/ml after 36 hrs. The format is functional. As to conditions: Huh-7, 36 h. The gist of the method: as §2

`O=C1CC(O)C[C@@H]2[C@H]3CCCN4CCC[C@@H](CN12)[C@@H]34` (stereo not given in full) [13-HYDROXYMATRINE] registered an inhibition at 100 µg/mL with HepG2 2.2.15 of 50.4%.
As usually defined, the LD50 is the dose expected to kill half of the subjects tested. One may read the IC50 as the concentration at which inhibition is half-maximal. For `CCOC1CC(=O)N2C[C@@H]3CCCN4CCC[C@@H]([C@H]34)[C@H]2C1` (stereo not given in full), the inhibition at 100 µg/mL in the data set on HepG2 2.2.15 amounted to 74.1%. In addition, the CC50 at 216 h in data set [1] came to 0.481 mM. The inhibition at 37 µg/mL with Hepatitis B virus [2] came out at 32%; in the data set on Hepatitis B virus [3], 35%. Moreover, the Activity result in the data set with Mus musculus [4], in the data set on Mus musculus [6], in the data set with Mus musculus [7] and with Mus musculus [8] was “Non-toxic” each time. In addition, the LD50 at 168 h in data set [5] is greater than 750 mg/kg. Further, the half-inhibitory concentration (IC50) in data set [9] was 9.55 µM.
With `COC1C[C@@H]2[C@H]3CCCN4CCC[C@@H](CN2C(=O)C1OC)[C@@H]34` (stereo not given in full), in the data set with HepG2 2.2.15, the inhibition at 100 µg/mL came to 39.3%.
In turn, `O=C1C(OCc2ccccc2)C(OCc2ccccc2)C[C@@H]2[C@H]3CCCN4CCC[C@@H](CN12)[C@@H]34` (stereo not given in full) came in with an inhibition at 100 µg/mL with HepG2 2.2.15 of 45.4%. In data set [1], the CC50 at 216 h was 0.037 mM. Moreover, the concentration for half-maximal inhibition (IC50) in data set [9] came to 2.76 µM.
For `O=C1CC(C[N+](=O)[O-])C[C@@H]2[C@H]3CCCN4CCC[C@@H](CN12)[C@@H]34` (stereo not given in full) the same measures were 35.8%, greater than 1 mM and 54.5 µM.
The corresponding values for `CC(=O)OC1C[C@@H]2[C@H]3CCCN4CCC[C@@H](CN2C(=O)C1O)[C@@H]34.Cl` (stereo not given in full) are 37.1%, greater than 1 mM and 346 µM.
In turn, `O=C1CCC[C@@H]2[C@H]3CCC[N+]4([O-])CCC[C@@H](CN12)[C@@H]34` (stereo not given in full) [OXYMATRINE] had an inhibition at 100 µg/mL in the data set on HepG2 2.2.15 of 55%.
For `O=C(OC1CC(=O)N2C[C@@H]3CCCN4CCC[C@@H]([C@H]34)[C@H]2C1)c1ccccc1` (stereo not given in full), the inhibition at 100 µg/mL with HepG2 2.2.15 was found to be 51%. The CC50 at 216 h in data set [1] was 0.236 mM. Further, the IC50 in [9] stood at 16.3 µM.
Consider `O=C(OC1C[C@@H]2[C@H]3CCCN4CCC[C@@H](CN2C(=O)C1OC(=O)c1ccc(F)c([N+](=O)[O-])c1)[C@@H]34)c1ccc(F)c([N+](=O)[O-])c1` (stereo not given in full), for which, in the data set with HepG2 2.2.15, the inhibition at 100 µg/mL is 30.8%.
In the data set on HepG2 2.2.15, `Cl.O=C(CCl)OC1C[C@@H]2[C@H]3CCCN4CCC[C@@H](CN2C(=O)C1O)[C@@H]34` (stereo not given in full) returned an inhibition at 100 µg/mL of 88.2%. Further, in [1], the CC50 at 216 h was 1.1 mM. Also, the IC50 in data set [9] was 14 µM.
For the molecule `O=C1CCC[C@@H]2[C@H]3CCCN4CCC[C@@H](CN12)[C@@H]34` [MATRINE], the inhibition at 100 µg/mL in the data set with HepG2 2.2.15 amounted to 52.4%.
As for `O=C1C=CC[C@@H]2[C@H]3CCCN4CCC[C@@H](CN12)[C@@H]34` [SOPHOCARPINE], the inhibition at 100 µg/mL with HepG2 2.2.15 was 21.6%.
`O=C1C(O)C(O)C[C@@H]2[C@H]3CCCN4CCC[C@@H](CN12)[C@@H]34` (stereo not given in full) [13,14-DIHYDROXYMATRINE]: the inhibition at 100 µg/mL in the data set on HepG2 2.2.15 was 38.9%. Besides, the CC50 at 216 h in [1] was greater than 1 mM. In [9], the IC50 stood at 47.1 µM.
In turn, `O=C(OC1C[C@@H]2[C@H]3CCCN4CCC[C@@H](CN2C(=O)C1O)[C@@H]34)c1ccc(F)c([N+](=O)[O-])c1` (stereo not given in full) yielded an inhibition at 100 µg/mL in the data set with HepG2 2.2.15 of 43.4%.
With `Nc1ccn([C@@H]2CS[C@H](CO)O2)c(=O)n1` [LAMIVUDINE], the values for the inhibition at 0.16 µg/mL with Hepatitis B virus [10] and in the data set with Hepatitis B virus [11] were 64% and 28%, respectively.
Molecule `CCOC(=O)OC1C[C@@H]2[C@H]3CCCN4CCC[C@@H](CN2C(=O)C1OC(=O)OCC)[C@@H]34` (stereo not given in full) had an inhibition at 100 µg/mL in the data set on HepG2 2.2.15 of less than 10%.
For the molecule `COC1=CC[C@@H]2[C@H]3CCCN4CCC[C@@H](CN2C1=O)[C@@H]34`, the inhibition at 100 µg/mL in the data set with HepG2 2.2.15 was found to be 39.7%.
For the molecule `Cl.O=C(OC1C[C@@H]2[C@H]3CCCN4CCC[C@@H](CN2C(=O)C1O)[C@@H]34)c1ccccc1` (stereo not given in full), the inhibition at 100 µg/mL in the data set with HepG2 2.2.15 turned out to be 34.5%. Besides, in data set [1], the CC50 at 216 h is 0.136 mM. Further, the IC50 in data set [9] amounted to 42.6 µM.
`CNC1CC(=O)N2C[C@@H]3CCCN4CCC[C@@H]([C@H]34)[C@H]2C1` (stereo not given in full) yielded an inhibition at 100 µg/mL in the data set on HepG2 2.2.15 of 40.1%. Moreover, in data set [1], the CC50 at 216 h is greater than 1 mM. For the same molecule, the IC50 in [9] was 168 µM.
As for `CCOC(=O)OC1C[C@@H]2[C@H]3CCCN4CCC[C@@H](CN2C(=O)C1O)[C@@H]34` (stereo not given in full), the inhibition at 100 µg/mL in the data set with HepG2 2.2.15 is 54.8%. The CC50 at 216 h in data set [1] was determined as 1 mM. The IC50 in data set [9] is 23.9 µM.
In turn, `O=C1CC(OCc2ccccc2)C[C@@H]2[C@H]3CCCN4CCC[C@@H](CN12)[C@@H]34` (stereo not given in full) showed an inhibition at 100 µg/mL with HepG2 2.2.15 of 24.7%. For the same molecule, the CC50 at 216 h in data set [1] came to 0.136 mM. Moreover, the IC50 in data set [9] worked out at 14.4 µM.
Regarding `O=C(O)P(=O)(O)O` [FOSCARNET], in [1], the CC50 at 216 h is greater than 1 mM. The IC50 in [9] was 106 µM.
Regarding `CC(Cl)C(=O)OC1C[C@@H]2[C@H]3CCCN4CCC[C@@H](CN2C(=O)C1O)[C@@H]34.Cl` (stereo not given in full), the inhibition at 100 µg/mL in the data set with HepG2 2.2.15 was determined as 48.6%. For the same molecule, the CC50 at 216 h in data set [1] is greater than 1 mM. Further, the IC50 in data set [9] is 592 µM.
For `COC1CC(=O)N2C[C@@H]3CCCN4CCC[C@@H]([C@H]34)[C@H]2C1` (stereo not given in full) the same measures were 48.6%, 1.11 mM and 121 µM.
In turn, `O=C1C=CC[C@@H]2[C@H]3CCC[N+]4([O-])CCC[C@@H](CN12)[C@@H]34` (stereo not given in full) [OXYSOPHOCARPINE] showed an inhibition at 100 µg/mL with HepG2 2.2.15 of 15.3%.
